According to the M2OR odorant receptor database:
Residue numbers refer to the chain shown, from its start.

Experiments:
Settings in all cases: stereoisomer not certain
O5AP2 A105T = system: T1, O5AP2 A105T
T1 sequence (whole entry): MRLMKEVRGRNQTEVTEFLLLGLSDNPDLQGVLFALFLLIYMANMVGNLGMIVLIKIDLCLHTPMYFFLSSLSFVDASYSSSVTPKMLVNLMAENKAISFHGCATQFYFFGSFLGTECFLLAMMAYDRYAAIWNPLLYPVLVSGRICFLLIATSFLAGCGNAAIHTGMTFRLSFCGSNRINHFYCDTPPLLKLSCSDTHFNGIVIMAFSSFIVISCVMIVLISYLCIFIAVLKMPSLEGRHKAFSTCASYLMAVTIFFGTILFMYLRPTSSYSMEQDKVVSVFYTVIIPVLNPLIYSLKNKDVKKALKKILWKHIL
Method in brief: (§1)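 Each receptor–molecule pair is labelled responsive or non-responsive (inactive) according to whether the original authors judged the measured signal statistically different from baseline. The data were taken from the main text and supplementary material of published papers and checked for typos and inconsistencies. Assay methods differed by source, with transient luciferase assays in mammalian cell lines being common.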

O5AU1 = system: T2, O5AU1
T2 sequence (whole entry): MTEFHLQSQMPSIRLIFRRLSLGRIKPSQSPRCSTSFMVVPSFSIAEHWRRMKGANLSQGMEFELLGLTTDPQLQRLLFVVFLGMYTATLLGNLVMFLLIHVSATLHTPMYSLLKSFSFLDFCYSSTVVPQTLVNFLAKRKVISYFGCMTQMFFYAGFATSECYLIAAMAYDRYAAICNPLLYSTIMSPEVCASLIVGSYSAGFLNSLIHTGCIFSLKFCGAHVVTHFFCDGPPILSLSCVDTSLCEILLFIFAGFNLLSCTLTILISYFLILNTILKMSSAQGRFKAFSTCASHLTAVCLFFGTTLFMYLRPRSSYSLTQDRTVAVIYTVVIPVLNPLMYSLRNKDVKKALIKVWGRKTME
Method in brief: as §1

O5H14 = system: T3, O5H14
T3 sequence (whole entry): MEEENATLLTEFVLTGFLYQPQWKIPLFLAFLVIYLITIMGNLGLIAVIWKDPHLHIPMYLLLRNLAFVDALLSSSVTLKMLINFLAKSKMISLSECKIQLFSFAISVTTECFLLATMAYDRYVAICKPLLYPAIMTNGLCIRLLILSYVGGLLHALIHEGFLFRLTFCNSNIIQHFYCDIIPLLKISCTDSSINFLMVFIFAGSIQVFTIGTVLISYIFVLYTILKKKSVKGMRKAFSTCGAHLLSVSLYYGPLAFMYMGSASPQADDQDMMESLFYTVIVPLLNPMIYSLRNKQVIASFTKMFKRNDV
Method in brief: as §1

O5H15 V108I S148T T167S = system: T4, O5H15 V108I S148T T167S
T4 sequence (whole entry): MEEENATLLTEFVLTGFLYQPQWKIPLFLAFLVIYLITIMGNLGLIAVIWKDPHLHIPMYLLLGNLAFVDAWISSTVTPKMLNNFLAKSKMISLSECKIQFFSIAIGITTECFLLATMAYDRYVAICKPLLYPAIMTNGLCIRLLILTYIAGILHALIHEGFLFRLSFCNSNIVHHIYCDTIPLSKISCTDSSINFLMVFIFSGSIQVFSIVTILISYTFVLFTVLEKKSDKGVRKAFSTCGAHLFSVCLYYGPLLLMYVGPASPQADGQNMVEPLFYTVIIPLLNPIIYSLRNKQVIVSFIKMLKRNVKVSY
Method in brief: as §1

O6C65 T222A = system: T5, O6C65 T222A
T5 sequence (whole entry): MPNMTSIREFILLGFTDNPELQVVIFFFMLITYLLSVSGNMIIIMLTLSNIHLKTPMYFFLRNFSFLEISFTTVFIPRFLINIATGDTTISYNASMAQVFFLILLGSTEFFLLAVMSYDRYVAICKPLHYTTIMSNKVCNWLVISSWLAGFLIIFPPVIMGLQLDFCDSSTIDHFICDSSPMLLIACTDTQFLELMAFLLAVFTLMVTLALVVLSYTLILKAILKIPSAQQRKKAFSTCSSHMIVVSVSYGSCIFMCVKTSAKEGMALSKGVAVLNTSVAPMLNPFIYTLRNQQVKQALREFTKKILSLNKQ
Method in brief: as §1

O6C70 L181P = system: T6, O6C70 L181P
T6 sequence (whole entry): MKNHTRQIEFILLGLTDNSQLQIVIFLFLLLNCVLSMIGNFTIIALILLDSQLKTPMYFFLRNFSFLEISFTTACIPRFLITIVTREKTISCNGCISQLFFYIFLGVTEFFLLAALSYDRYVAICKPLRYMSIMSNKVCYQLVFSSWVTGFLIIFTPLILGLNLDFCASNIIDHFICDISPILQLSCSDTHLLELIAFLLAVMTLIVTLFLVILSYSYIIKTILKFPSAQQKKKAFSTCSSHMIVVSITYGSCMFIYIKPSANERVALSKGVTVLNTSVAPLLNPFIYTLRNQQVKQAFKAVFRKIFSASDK
Method in brief: as §1

O7E24 S193F P242S = system: T7, O7E24 S193F P242S
T7 sequence (whole entry): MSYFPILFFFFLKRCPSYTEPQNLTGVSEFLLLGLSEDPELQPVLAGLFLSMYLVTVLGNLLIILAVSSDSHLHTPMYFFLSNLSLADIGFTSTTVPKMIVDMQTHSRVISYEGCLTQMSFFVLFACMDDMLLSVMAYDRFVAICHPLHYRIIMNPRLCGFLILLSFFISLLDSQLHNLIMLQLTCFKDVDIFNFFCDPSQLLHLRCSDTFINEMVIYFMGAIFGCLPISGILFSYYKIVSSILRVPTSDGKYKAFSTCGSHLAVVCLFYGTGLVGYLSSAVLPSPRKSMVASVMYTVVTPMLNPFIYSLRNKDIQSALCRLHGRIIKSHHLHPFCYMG
Method in brief: as §1

O7E24 = system: T8, O7E24
T8 sequence (whole entry): T7 sequence (whole entry) with F193S
Method in brief: as §1

OR10A2 (Homo sapiens) = target: T9, OR10A2 (Homo sapiens) (UniProt Q9H208)
T9 sequence (whole entry): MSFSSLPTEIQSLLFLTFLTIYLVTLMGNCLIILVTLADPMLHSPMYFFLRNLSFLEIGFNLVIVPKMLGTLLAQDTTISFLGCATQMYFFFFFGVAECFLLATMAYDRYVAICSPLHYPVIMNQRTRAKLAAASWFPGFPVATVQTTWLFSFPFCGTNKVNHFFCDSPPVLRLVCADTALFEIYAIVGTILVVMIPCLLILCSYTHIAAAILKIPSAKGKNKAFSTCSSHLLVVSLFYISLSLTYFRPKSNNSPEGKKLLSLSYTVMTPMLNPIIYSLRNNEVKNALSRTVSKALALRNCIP
Method in brief: as §1

OR10A3 (Homo sapiens) = target: T10, OR10A3 (Homo sapiens) (UniProt P58181)
T10 sequence (whole entry): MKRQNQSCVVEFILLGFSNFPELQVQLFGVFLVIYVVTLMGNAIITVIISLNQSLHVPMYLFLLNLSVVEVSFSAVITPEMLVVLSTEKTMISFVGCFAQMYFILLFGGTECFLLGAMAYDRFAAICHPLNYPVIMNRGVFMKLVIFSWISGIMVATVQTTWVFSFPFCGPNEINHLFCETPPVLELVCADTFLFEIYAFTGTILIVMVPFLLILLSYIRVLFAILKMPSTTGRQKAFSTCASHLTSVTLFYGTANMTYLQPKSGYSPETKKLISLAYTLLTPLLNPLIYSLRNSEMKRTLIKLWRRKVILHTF
Method in brief: as §1

OR10A4 (Homo sapiens) = target: T11, OR10A4 (Homo sapiens) (UniProt Q9H209)
T11 sequence (whole entry): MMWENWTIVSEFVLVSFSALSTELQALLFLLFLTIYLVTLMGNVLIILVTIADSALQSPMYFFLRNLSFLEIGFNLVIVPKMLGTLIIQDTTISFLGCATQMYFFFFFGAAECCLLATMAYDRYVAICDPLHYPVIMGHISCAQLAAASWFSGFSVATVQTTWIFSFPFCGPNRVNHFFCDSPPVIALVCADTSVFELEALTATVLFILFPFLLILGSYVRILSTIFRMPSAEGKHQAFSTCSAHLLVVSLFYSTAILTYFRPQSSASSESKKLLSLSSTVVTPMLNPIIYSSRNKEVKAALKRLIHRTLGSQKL
Method in brief: as §1

OR10A5 (Homo sapiens) = target: T12, OR10A5 (Homo sapiens) (UniProt Q9H207)
T12 sequence (whole entry): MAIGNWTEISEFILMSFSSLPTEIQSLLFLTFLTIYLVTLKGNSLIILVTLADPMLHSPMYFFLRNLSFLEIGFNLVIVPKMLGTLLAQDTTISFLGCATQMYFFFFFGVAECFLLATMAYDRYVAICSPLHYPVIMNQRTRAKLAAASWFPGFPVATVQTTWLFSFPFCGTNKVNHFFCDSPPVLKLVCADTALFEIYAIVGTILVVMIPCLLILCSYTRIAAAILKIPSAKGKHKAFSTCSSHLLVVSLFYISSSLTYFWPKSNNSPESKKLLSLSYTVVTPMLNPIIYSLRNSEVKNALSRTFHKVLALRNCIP
Method in brief: as §1

OR10A6 (Homo sapiens) = target: T13, OR10A6 (Homo sapiens) (UniProt Q8NH74)
T13 sequence (whole entry): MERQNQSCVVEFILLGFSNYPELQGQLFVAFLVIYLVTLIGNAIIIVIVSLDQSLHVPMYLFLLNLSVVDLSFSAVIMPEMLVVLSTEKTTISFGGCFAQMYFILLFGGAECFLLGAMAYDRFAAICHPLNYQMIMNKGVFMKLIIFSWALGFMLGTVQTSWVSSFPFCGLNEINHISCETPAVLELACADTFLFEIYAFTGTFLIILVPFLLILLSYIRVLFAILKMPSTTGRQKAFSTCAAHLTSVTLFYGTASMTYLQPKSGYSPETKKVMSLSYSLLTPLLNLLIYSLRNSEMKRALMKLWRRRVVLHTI
Method in brief: as §1

OR10A7 (Homo sapiens) = target: T14, OR10A7 (Homo sapiens) (UniProt Q8NGE5)
T14 sequence (whole entry): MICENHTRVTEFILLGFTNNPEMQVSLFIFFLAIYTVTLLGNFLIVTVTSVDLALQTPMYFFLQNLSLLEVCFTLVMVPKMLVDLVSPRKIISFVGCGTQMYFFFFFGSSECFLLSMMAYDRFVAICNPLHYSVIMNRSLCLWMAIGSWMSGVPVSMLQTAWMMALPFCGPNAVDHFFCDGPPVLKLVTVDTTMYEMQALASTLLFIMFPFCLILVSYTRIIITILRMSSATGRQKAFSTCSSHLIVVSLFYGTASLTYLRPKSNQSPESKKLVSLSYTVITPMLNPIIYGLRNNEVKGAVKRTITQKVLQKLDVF
Method in brief: as §1

OR10AD1 (Homo sapiens) = target: T15, OR10AD1 (Homo sapiens) (UniProt Q8NGE0)
T15 sequence (whole entry): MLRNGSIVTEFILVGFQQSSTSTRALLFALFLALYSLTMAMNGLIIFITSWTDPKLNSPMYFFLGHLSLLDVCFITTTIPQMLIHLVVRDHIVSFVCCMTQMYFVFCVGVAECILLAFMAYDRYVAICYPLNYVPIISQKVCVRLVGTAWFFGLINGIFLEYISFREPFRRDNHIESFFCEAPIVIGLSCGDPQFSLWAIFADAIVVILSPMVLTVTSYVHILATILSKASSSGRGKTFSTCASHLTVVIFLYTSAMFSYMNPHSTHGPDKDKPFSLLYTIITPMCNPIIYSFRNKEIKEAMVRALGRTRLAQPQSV
Method in brief: as §1

OR10AG1 (Homo sapiens) = target: T16, OR10AG1 (Homo sapiens) (UniProt Q8NH19)
T16 sequence (whole entry): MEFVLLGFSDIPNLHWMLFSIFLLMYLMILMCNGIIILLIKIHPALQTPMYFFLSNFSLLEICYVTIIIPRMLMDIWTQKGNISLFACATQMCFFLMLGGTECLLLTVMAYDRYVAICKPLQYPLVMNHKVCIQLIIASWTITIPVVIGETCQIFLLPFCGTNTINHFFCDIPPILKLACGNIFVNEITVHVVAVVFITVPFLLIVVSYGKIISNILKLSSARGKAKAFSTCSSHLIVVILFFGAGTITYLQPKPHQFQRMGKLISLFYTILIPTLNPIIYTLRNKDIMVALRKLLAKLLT
Method in brief: as §1

OR10C1 (Homo sapiens) = target: T17, OR10C1 (Homo sapiens) (UniProt Q96KK4)
T17 sequence (whole entry): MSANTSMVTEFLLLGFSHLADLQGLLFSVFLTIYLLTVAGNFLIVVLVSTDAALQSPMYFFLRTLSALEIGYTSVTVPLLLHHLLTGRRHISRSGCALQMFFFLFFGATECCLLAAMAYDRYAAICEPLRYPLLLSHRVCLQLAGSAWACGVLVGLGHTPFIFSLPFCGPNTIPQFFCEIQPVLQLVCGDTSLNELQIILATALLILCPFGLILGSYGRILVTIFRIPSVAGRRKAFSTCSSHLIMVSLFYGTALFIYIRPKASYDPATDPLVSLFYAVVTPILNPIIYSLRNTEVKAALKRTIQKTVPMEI
Method in brief: as §1

OR10D3 (Homo sapiens) = target: T18, OR10D3 (Homo sapiens) (UniProt Q8NH80)
T18 sequence (whole entry): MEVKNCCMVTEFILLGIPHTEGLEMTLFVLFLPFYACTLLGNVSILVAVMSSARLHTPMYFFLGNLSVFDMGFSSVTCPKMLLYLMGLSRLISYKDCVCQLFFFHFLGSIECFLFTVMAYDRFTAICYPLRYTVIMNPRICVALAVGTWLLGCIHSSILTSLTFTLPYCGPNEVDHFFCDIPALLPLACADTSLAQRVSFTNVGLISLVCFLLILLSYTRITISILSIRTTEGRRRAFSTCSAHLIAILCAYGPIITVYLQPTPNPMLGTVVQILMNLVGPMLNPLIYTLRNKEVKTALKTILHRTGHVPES
Method in brief: as §1

O5AN1 = system: T19, O5AN1
T19 sequence (whole entry): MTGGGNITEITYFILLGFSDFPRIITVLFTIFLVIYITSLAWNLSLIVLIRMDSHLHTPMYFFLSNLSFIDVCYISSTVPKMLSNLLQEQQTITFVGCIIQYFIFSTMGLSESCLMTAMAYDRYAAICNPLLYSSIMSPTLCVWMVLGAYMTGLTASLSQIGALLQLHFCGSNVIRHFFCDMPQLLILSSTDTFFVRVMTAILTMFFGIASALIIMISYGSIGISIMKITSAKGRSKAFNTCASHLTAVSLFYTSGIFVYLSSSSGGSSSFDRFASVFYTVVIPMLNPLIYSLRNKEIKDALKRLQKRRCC
Method in brief: as §1

Measured: odorant receptor agonist call;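 further: active if original authors judged signal statistically different from baseline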

CCCCCCC=CCCC=O
not listed: O5AN1
inactive: all other assays above

CCCCCCCC(=O)CCCCCCC
inactive: O5AN1

CC1=NC(C)C(C)S1 (configuration not stated)
not listed: O5AN1
inactive: all other assays above
